# Bioassay records: PubChem BioAssay, several laboratories
# NOD2 RIPK2 PPI – NOD2-RIPK2 binding disruptors in cells, primary screen, fluorescence, CHO cells, BLA complementation; hit rate 0.38% among 360,000; CCF4 ratio; Receptor-interacting serine/threonine-protein kinase 2 (Homo sapiens), O43353; inhibition, % at 4.98 µM; in the data active = inhibition above about 21%;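 note: 0% = vehicle only and 100% = reference blocker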
# TLR9-MyD88 inh – inhibitors of TLR9-MyD88 association in cells, primary screen, cell-based, CHO, BLA complementation, fluorescence. Toll-like receptor 9 (Homo sapiens) + Myeloid differentiation primary response protein …. CCF4 FRET ratio. inhibition, % at 4.98 µM. hit rate 0.21% among 340,000;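 active = inhibition above the mean over all tested compounds plus 3 SD, cut at about 21% in these data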;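 note: 0% = DMSO only wells and 100% = clavulanate BLA inhibitor control wells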
# TLR4-MyD88 BLA – inhibitors of TLR4-MyD88 association in cells, primary screen, cell-based, HeLa CL3-4, BLA complementation, FRET ratio. Toll-like receptor 4 (Homo sapiens) + Myeloid differentiation primary response protein …. HeLa CL3-4 TLR4/MyD88 BLA complementation. inhibition, % at 8.4 µM. hit rate 0.18% among 200,000; in the data active = inhibition above about 25%;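 note: 0% = vehicle and 100% = reference inhibitor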
# Target sequence (O00206 whole entry, looked up): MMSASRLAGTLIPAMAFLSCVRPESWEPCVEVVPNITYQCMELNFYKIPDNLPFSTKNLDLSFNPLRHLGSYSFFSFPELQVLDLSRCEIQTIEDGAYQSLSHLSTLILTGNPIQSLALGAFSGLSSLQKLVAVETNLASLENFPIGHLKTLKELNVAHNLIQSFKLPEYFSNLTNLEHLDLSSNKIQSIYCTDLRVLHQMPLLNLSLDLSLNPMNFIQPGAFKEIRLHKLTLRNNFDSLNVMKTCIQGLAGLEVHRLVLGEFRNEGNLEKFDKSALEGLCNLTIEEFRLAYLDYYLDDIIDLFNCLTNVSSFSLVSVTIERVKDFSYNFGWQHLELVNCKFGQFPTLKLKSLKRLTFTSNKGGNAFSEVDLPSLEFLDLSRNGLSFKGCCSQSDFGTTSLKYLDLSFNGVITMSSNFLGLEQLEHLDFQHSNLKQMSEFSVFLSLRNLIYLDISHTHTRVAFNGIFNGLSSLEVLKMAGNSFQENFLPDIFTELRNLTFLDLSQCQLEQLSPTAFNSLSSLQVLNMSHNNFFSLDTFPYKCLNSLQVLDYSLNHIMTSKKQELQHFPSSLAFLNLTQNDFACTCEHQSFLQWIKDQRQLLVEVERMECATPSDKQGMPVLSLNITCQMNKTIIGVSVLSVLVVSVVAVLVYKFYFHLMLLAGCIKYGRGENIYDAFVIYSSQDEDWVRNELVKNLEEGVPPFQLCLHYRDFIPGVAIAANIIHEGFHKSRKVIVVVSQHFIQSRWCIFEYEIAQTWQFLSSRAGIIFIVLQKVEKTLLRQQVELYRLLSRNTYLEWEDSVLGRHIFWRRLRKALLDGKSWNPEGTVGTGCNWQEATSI
# Target sequence (Q99836 whole entry, looked up): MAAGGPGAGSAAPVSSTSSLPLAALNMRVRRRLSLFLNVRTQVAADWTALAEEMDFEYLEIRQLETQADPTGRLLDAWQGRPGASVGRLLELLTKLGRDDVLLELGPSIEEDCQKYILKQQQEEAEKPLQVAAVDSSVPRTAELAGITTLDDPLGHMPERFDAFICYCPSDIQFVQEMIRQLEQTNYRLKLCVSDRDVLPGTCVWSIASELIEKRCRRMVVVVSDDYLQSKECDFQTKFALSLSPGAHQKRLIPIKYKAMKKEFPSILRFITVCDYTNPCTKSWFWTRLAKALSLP
# MC4R antag cAMP – MC4R antagonists of cAMP signaling, primary screen, cell-based, TR-FRET, antagonist arm of biased-ligand search; Melanocortin receptor 4 (Homo sapiens), P32245; MC4R-expressing cells, MTII-stimulated cAMP, LANCE TR-FRET; inhibition, % at 6.5 µM; hit rate 0.48% among 360,000; AID 540295, 2011;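 active = inhibition above its plate's cutoff, the mean of tested wells on that plate plus 3 SD, cut at about 29% in these data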;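 note: 0% = Melanotan II alone and 100% = Melanotan II plus saturating MCL0020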
#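 System: U2OS-MC4R stable cell line; Technique: Eu-cAMP/anti-cAMP TR-FRET, emission 671 nm; Repeats: single well per compound; Also added: Melanotan II; Dosing: one concentration, 6.5 µM nominal; Schedule: 30-min compound, 1-h challenge, 1-h detection, room temperature.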
# MC4R ag barr – MC4R agonists recruiting beta-arrestin, primary screen, cell-based, luminescence, agonist arm of biased-ligand search. Melanocortin receptor 4 (Homo sapiens), P32245. activation, % at 8.9 µM. hit rate 0.98% among 360,000. U2OS MC4R beta-arrestin complementation; percent of melanotan II response, DMSO zero. AID 540308, 2011;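 active = activation above a per-plate cutoff, the mean activation of sample wells on that plate plus 3 SD, cut at about 8% in these data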
# MIN6 prolif – inducers of MIN6 beta-cell proliferation, primary screen, ATP luminescence, uHTS; MIN6 cells proliferation, ATPlite luminescence, 48 h; cells starved in 0.2% serum; 100% = growth in 10% serum; proliferation, % at 10 µM; hit rate 0.29% among 330,000;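 active = compounds whose signal lies at least 3.5 SD above the mean of all wells on their plate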;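 note: 0% = DMSO-treated cells in low-serum medium and 100% = 10% serum control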
# Numbers without * were called inactive; . = not tested or not shown. Hits are enriched below; roughly 2.1% of the tested compounds scored in any of these assays.
SMILES,NOD2 RIPK2 PPI,TLR9-MyD88 inh,TLR4-MyD88 BLA,MC4R antag cAMP,MC4R ag barr,MIN6 prolif
O=C(N/N=C/c1ccc2c(c1)OCO2)c1sc2cccc(Cl)c2c1Cl,-1.6,0.6,-6.3,3.1,8.3*,-1.1
O=c1[nH]c2ccc(Cl)cc2c(-c2ccccc2)c1[N+](=O)[O-],-8.9,1.2,.,3.8,9.3*,-5.5
COc1ccc(-n2nc3c(N4CCC(C(=O)NCc5cccc(C)c5)CC4)nnc(C)c3c2C)cc1,13.2,6.2,.,6.8,7.1,-7.6
CC(CCC(C)C(C)(C)C)[C@@H]1CC[C@H]2C3C[C@H](OS(O)(=S)=S)[C@H]4C[C@H](OS(O)(=S)=S)[C@@H](OS(O)(=S)=S)C[C@]4(C)[C@H]3CC[C@]12C (some centres undefined) (tested in a mixture with another compound),23.9*,2.3,.,24.7,-1.1,-5.7
O=C(O)c1ccc(S(=O)(=O)N2CCCc3ccccc32)cc1,-8.8,-5.0,.,3.9,-2.2,-3.4
CC(C)C[C@@H]1CN(CCCC[C@H]2CNC(=O)C(=O)N2CCC2CCCCC2)C(=O)C(=O)N1CC1CCCCC1,-16.9,.,.,.,.,.
O=C1NC[C@H](Cc2ccc(O)cc2)N(C[C@@H]2CCCN2C[C@H](Cc2ccccc2)N2C[C@H](Cc3ccc(O)cc3)N(CC3CCCCCC3)C(=O)C2=O)C1=O,1.6,.,.,.,.,.
O=C(Nc1ccc(Cl)cc1C(=O)N1CCCC1)c1cccc([N+](=O)[O-])c1,-7.4,-3.0,-1.1,10.6,-3.0,0.1
Cc1cc(CNC[C@H]2O[C@@H](n3cnc(C(N)=O)n3)[C@H](O)[C@@H]2O)c(C)n1-c1cccnc1,3.2,-8.6,.,-1.1,0.7,.
C#CCn1c(=NC(=O)c2ccc(S(=O)(=O)N3CCc4ccccc4C3)cc2)sc2cc(S(N)(=O)=O)ccc21,-2.5,-3.3,-6.5,-4.8,9.2*,0.0
COc1cc(NC(=O)c2cccc([N+](=O)[O-])c2)ccc1NC(=O)c1cc2ccccc2o1,-8.0,-4.2,.,-1.1,2.0,-1.6
COc1cccc(CN2CC(C(=O)N3CCN(C(C)C)CC3)CCC2=O)c1 (centres undefined),-10.3,0.7,.,0.3,0.5,-2.2
COC(=O)c1ccc(C(=O)OC)c(NC(=O)CN2CCN(c3ccc(OC)cc3)CC2)c1,-3.5,-4.8,-12.6,-1.5,1.6,-1.2
O=C(CC[C@H]1O[C@@H](n2cnc3c(NC(=O)c4ccccc4)ncnc32)[C@H](O)[C@@H]1O)N[C@@H](CO)Cc1c[nH]c2ccccc12,-4.8,.,.,.,.,.
O=C(Nc1ccc(F)cc1)c1cnc(-c2ccccc2)nc1-c1ccccc1,-4.1,0.8,-0.1,12.1,7.9,-3.2
COCC(=O)N/N=C(\C)CC(=O)Nc1ccccc1C(N)=O,23.0*,6.0,5.2,1.6,-0.8,-2.1
O=C(CCCCCNc1nc(=S)[nH]c2ccccc12)NCc1ccccc1Cl,.,.,-10.4,.,.,-1.4
Cc1ccc(O)c(C(=O)CC(=O)c2ccc(C(C)(C)C)cc2)c1,-7.6,-3.1,.,1.5,12.3*,-2.8
CC(C)c1ccc(NNC(=O)C2CCC2)cc1,0.9,-6.7,.,6.8,-0.5,-3.9
c1ccc(Oc2ccccc2-c2cc(NCCc3cccnc3)n3nccc3n2)cc1,-4.7,.,.,3.0,-0.1,.
COc1ccccc1N(C(=O)c1ccco1)C(C(=O)NC1CCCC1)c1ccc(N2CCOCC2)cc1 (centres undefined),-8.2,-1.4,.,-1.4,3.7,-1.7
O=C(/C=C/c1ccccc1[N+](=O)[O-])NCc1ccncc1,-16.0,10.0,-11.2,3.9,1.1,1.4
Cc1ccccc1C(=O)NNC(=O)Cc1ccccc1,-0.5,-5.9,9.2,5.6,-0.9,-2.4
O=[N+]([O-])c1cc(C(F)(F)F)ccc1Sc1ccccn1,-8.3,-12.0,-13.2,-4.8,8.6*,4.6
Cn1cnc(S(=O)(=O)N2CCN(C(c3ccccc3)c3ccccc3)CC2)c1,-17.9,3.2,.,2.1,1.1,-4.4
SMILES,NOD2 RIPK2 PPI,TLR9-MyD88 inh,TLR4-MyD88 BLA,MC4R antag cAMP,MC4R ag barr,MIN6 prolif
Cc1cccc(NS(=O)(=O)c2ccc3nc(-c4ccccc4)[nH]c3c2)c1C,-4.6,-3.6,6.7,-0.8,9.0*,-2.1
O=C1CCC(C(=O)N2CCOCC2)CN1Cc1ccc(Cl)cc1 (centres undefined),-3.7,3.3,.,0.8,-3.0,1.4
CC1CCC(NS(=O)(=O)c2ccc(Cl)nc2)CC1 (centres undefined),-2.8,-4.1,.,8.3,4.9,1.3
COc1ccccc1NC(=O)C(C)OC(=O)CCCc1c[nH]c2ccccc12 (centres undefined),-0.6,1.5,.,-0.7,-5.7,-2.0
CN(c1cccc2cccnc12)S(=O)(=O)c1ccccc1,0.3,-7.2,.,-3.7,-0.8,-4.4
Cc1cc(C)c(NC(=O)CCc2c(C)noc2C)c(C)c1,-6.5,-5.3,.,10.7,-0.3,1.4
CNC(=O)/C(C#N)=C/c1ccc(-c2ccccc2[N+](=O)[O-])o1,-0.2,-5.1,-5.9,-16.7,-2.3,0.4
COc1cccc(N(CC(=O)NCC2CCCO2)C(=O)CNS(=O)(=O)c2ccccc2)c1 (centres undefined),-16.1,-3.9,-9.7,-2.6,-0.7,8.4*
CCC(=O)N1CCN(c2cc(N3CCN(C)CC3)c(F)cc2[N+](=O)[O-])CC1,5.7,-9.9,-4.3,1.4,-1.9,1.9
COc1ccc(OC)c(Nc2nc(N)nc(CCl)n2)c1,-7.6,2.2,.,10.1,9.2*,-4.0
Cc1cc(C(C)(C)C)cc(C)c1S(=O)(=O)N1CC(=O)Nc2ccccc21,4.9,-12.6,.,7.3,8.7*,-1.9
COc1ccc(C2=CC3=C(Br)C(=O)C(C)(O)C(=O)C3=CO2)cc1 (centres undefined),8.1,0.5,.,34.8*,1.4,-1.2
O=C(Nc1ccc(Cl)c([N+](=O)[O-])c1)c1ccc(NCCCN2CCOCC2)c([N+](=O)[O-])c1,6.7,-8.6,0.7,4.7,19.8*,-5.9
Cc1cc(C)cc(NS(=O)(=O)CCCS(=O)(=O)Nc2cc(C)cc(C)c2)c1,0.6,0.5,.,2.3,19.1*,.
Cc1ccc(Cl)c(OCC(=O)Nc2ccc3c(c2)OCCO3)c1,0.5,-8.7,-3.7,11.2,9.0*,-0.8
O=C(Nc1ccccc1-c1ccccc1)C(c1ccccc1)c1ccccc1,-2.2,10.4,-8.9,0.7,9.4*,-1.0
CCOC(=O)c1ccc(NC(=O)Nc2ccc(Cl)cn2)cc1,-7.5,0.0,-5.9,8.1,0.1,1.4
CNC[C@@H](Cc1ccccc1)NC[C@@H](CC1CCCCC1)NCCCc1ccccc1,-4.3,-4.7,.,0.5,11.5*,-7.8
